Tests used:
Klebsiella pneumoniae [1] = test: Antibacterial activity against Klebsiella pneumoniae SR200487 assessed as inhibition of bacterial growth incubated for 16 to 24 hrs by CLSI based two-fold serial dilution method; type: functional; settings: time 16-24 hrs
Outline: (§1)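 CLSI broth microdilution in cation-adjusted Mueller Hinton broth, twofold serial dilutions, about 5 × 10⁴ cfu/well from OD625, 35 °C for 16−20 h. MIC is the lowest concentration with no visible growth.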

[2] = Total clearance in rat at 1 mg/kg,iv by LC/MS/MS analysis; type: ADME, organism-based; settings: in vivo
Outline: (§2)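 Intravenous dosing (mouse 10, rat 1, dog 5, monkey 5 mg/kg); plasma quantified by LC/MS/MS after methanol precipitation with external standard; AUC by linear trapezoidal approximation; CLtot = dose/AUC.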

Klebsiella pneumoniae [3] = test: Antibacterial activity against Klebsiella pneumoniae SR201325 assessed as reduction in bacterial growth by measuring minimum […] concentration incubated for 16 to 24 hrs by CLSI based two-fold serial dilution method; type: functional; settings: time 16-24 hrs
Outline: (§3)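 Inhibitor twofold serially diluted in cation-adjusted Mueller Hinton broth containing ceftibuten 1 μg/mL. About 5 × 10⁴ cfu/well, 35 °C for 16−20 h. […] N = 1.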

Escherichia coli [4] = test: Antibacterial activity against Escherichia coli ATCC SR34100 assessed as inhibition of bacterial growth incubated for 16 to 20 hrs by CLSI based two-fold serial dilution method
[5] = Inhibition of bacterial beta-lactamase CTX-M-15 using nitrocefin as substrate incubated for 20 mins; parameters: species or system Bacteria
[6] = Inhibition of bacterial beta-lactamase CMY-2 using nitrocefin as substrate incubated for 20 mins; parameters: species or system Bacteria
Outline: (§4)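 Nitrocefin hydrolysis read by absorbance. Enzyme titrated to give about 0.2 absorbance change over the no-enzyme control. Enzyme added to nitrocefin (final 50 μg/mL) plus inhibitor, no preincubation, read after 20 min at 35 °C. IC50 is 50% reduction of hydrolysis. N = 1.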

[7] = Total clearance in rat by LC-MS/MS analysis; type: ADME; settings: in vivo
[8] = Total clearance in monkey at 5 mg/kg,iv by LC/MS/MS analysis; type: ADME, organism-based, Macaca mulatta; settings: rhesus monkey, in vivo; outline: as §2
Enterobacter cloacae [9] = test: Antibacterial activity against Enterobacter cloacae SR100108 assessed as reduction in bacterial growth by measuring minimum […] concentration incubated for 16 to 20 hrs by CLSI based two-fold serial dilution method; settings: time 16-20 hrs
Klebsiella pneumoniae [10] = test: Antibacterial activity against Klebsiella pneumoniae SR200487 assessed as reduction in bacterial growth by measuring minimum […] concentration incubated for 16 to 20 hrs by CLSI based two-fold serial dilution method; settings: time 16-20 hrs
Enterobacter cloacae [11] = test: Antibacterial activity against Enterobacter cloacae SR200030 assessed as reduction in bacterial growth by measuring minimum […] concentration incubated for 16 to 24 hrs by CLSI based two-fold serial dilution method; type: functional; settings: time 16-24 hrs; outline: as §3
[12] = Total clearance in dog at 5 mg/kg,iv by LC/MS/MS analysis; type: ADME, organism-based, Canis lupus familiaris; settings: in vivo; outline: as §2
[13] = Half life in mouse at 10 mg/kg,iv by LC/MS/MS analysis; type: ADME, organism-based; settings: in vivo
Outline: (§5)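 After iv dosing, T1/2 taken as ln 2/kel, with kel from the slope of the log concentration–time profile. Plasma levels measured by LC/MS/MS with an external standard.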

[14] = AUC in dog at 5 mg/kg,iv by LC/MS/MS analysis; type: ADME, organism-based, Canis lupus familiaris; parameters: dose 5 mg/kg, route iv; settings: in vivo
Outline: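 Plasma of the parent acid measured by LC/MS/MS (methanol precipitation, positive ESI, external standard); oral values follow prodrug dosing (rat fed, dog and monkey fasted). AUC from 0 h to last time point by linear trapezoid; F from oral AUC versus iv AUC of the parent. N = 2 (rat, dog), N = 3 (monkey, mouse).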

Escherichia coli [15] = test: Antibacterial activity against Escherichia coli ATCC SR09613 assessed as reduction in bacterial growth by measuring minimum […] concentration incubated for 16 to 24 hrs by CLSI based two-fold serial dilution method; type: functional; settings: time 16-24 hrs
Outline: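 MPC₁ by broth microdilution: twofold serial dilutions of inhibitor in cation-adjusted Mueller Hinton broth containing ceftibuten at 1 μg/mL. Inoculum about 5 × 10⁴ cfu/well final, set from OD625. Incubation at 35 °C for 16−20 h. […] N = 1.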

Enterobacter cloacae [16] = test: Antibacterial activity against Enterobacter cloacae SR200030 assessed as inhibition of bacterial growth incubated for 16 to 24 hrs by CLSI based two-fold serial dilution method; type: functional; settings: time 16-24 hrs; outline: as §1
[17] = Inhibition of bacterial beta-lactamase KPC-2 using nitrocefin as substrate incubated for 20 mins; parameters: species or system Bacteria; outline: as §4
[18] = Half life in monkey at 5 mg/kg,iv by LC/MS/MS analysis; type: ADME, organism-based, Macaca mulatta; settings: rhesus monkey, in vivo; outline: as §5
[19] = Half life in rat at 1 mg/kg,iv by LC/MS/MS analysis; type: ADME, organism-based; settings: in vivo; outline: as §5

- MIC (Klebsiella pneumoniae [1]): > 32 µg/mL
- clearance [2]: 27 mL/min/kg
- MIC (Escherichia coli [4]): 32 µg/mL
- IC50 [5]: 12 nM
- IC50 [6]: 28 nM
- clearance [7]: 27 mL/min/kg
- clearance [8]: 6.15 mL/min/kg
- clearance [12]: 4.3 mL/min/kg
- half-life [13]: 24 min
- AUC [14]: 19400 ng·h/mL
- MIC (Enterobacter cloacae [16]): > 32 µg/mL
- IC50 [17]: 14 nM
- half-life [18]: 30 min
- half-life [19]: 12 min
Structure (SMILES): C[S@@+]([O-])[C@@H]1CC[C@@H]2CN1C(=O)N2O[C@H](F)C(=O)[O-].[Na+]
- MPC (Klebsiella pneumoniae [3]): 2 µg/mL
- MPC (Enterobacter cloacae [9]): 1 µg/mL
- MPC (Klebsiella pneumoniae [10]): 0.5 µg/mL
- MPC (Enterobacter cloacae [11]): 4 µg/mL
- MPC (Escherichia coli [15]): 0.125 µg/mL
